The results in this text go back to ChEMBL document CHEMBL1123465, “Buspirone analogues. 2. Structure-activity relationships of aromatic imide derivatives” (J Med Chem, 1986).

For test [1], the system named is Rattus norvegicus. Briefly: Effective oral dose that conditioned avoidance response in rat. It counts as functional. In a few lines:
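On day 10, trained rats (groups of 5-10) were given drug or vehicle by oral gavage and tested at the time of maximal activity. Responses over 30 min (11 trials at 3-min intervals) were pooled across dose levels to calculate the dose suppressing avoidance in 50% of animals (ED50).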

The subject of test [2] is Rattus norvegicus. As to the kind of experiment: Effective oral dose that produce reversal of trifluoperazine-induced catalepsy in rat. Type of test: functional.
Test [3] deals with D(2) dopamine receptor (Rattus norvegicus, UniProt P61169). Briefly: Binding affinity at Dopamine receptor D2 in rat corpus striatum by displacing [3H]-spiperone. Type of test: tissue-based. Put shortly:
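Washed membranes from male Sprague-Dawley rat corpora striata were preincubated 10 min at 37 °C in Hepes-KOH pH 7.4 buffer with NaCl, KCl, CaCl2, MgCl2, ascorbic acid and 10 μM pargyline. 20-50 μg protein was incubated with 100 pM [3H]spiperone for 15 min at 37 °C, in duplicate. Nonspecific binding was defined with 10 μM D-(+)-butaclamol. IC50 came from log-probit linear regression over 3-5 concentrations.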

The species entered for test [4] is Rattus norvegicus. Briefly: Maximum effective dose that causes vogel anticonflict effect when given through oral route; IA=Inactive. It counts as functional, organism-based. Put shortly:
(§1)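 Reverse day-night cycled rats were water deprived 24 h, bottle trained for 15 min, then deprived a further 23.5 h. Compound was given orally before testing, and licks were counted, with brief grid shocks after a set lick number. Activity meant more licking than controls (Student's t test, p < 0.05). Maximum dose examined was 20 mg/kg.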

For test [5], the species on record is Rattus norvegicus. Briefly: Maximum effective dose that causes vogel anticonflict effect when given through oral route. It counts as functional. The following applies: read-out: MED. In a few lines: as §1
For test [6], the species on record is Rattus norvegicus. Briefly: Inhibition of induced serotonin syndrome; IA=Inactive. It counts as functional, organism-based.
Test [7] is filed under the species Rattus norvegicus. As to the kind of experiment: Inhibition of dorsal raphe neuron firing. It counts as functional.
Test [8] deals with Rattus norvegicus. Briefly: Induction of serotonin syndrome when given po.
The subject of test [9] is Rattus norvegicus. Briefly: Inhibition of dorsal raphe neuron firing when given iv. It counts as functional.

Activity calls are given as the source filed them. No cut-off for these calls is given here. Some results are limits rather than exact numbers.

D(2) dopamine receptor, sequence (P61169 whole entry): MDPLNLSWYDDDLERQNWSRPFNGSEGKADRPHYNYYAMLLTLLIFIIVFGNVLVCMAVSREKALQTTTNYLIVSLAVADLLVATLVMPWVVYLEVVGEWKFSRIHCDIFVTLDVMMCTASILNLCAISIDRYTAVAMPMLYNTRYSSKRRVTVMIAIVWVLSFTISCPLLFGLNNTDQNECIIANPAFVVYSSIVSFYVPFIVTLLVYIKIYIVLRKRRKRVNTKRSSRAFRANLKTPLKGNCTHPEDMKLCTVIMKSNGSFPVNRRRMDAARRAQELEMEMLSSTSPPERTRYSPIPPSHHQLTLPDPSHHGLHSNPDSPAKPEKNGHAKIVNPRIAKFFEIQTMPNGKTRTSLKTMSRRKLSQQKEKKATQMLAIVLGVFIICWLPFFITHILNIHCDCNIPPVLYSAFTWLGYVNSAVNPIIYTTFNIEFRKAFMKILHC

For orientation: ED50 means the dose that gives a 50% effect, or the effect in half of the subjects. Usually IC50 stands for the concentration at which inhibition is half-maximal. With `CSc1nc(N2CCN(CCCCN3C(=O)c4ccccc4C3=O)CC2)ncc1F.Cl`, the ED50 in test [1] was greater than 100 mg/kg; in test [2], greater than 20 mg/kg. In test [3], this compound gave an IC50 greater than 1000 nM.
For `CC1(c2ccc(F)cc2)CC(=O)N(CCCCN2CCN(c3nsc4ccccc34)CC2)C1=O` (stereo not given), the ED50 in test [1] was 100 mg/kg; in test [2], greater than 20 mg/kg. Also, in [3], the IC50 is 120 nM.
Regarding `CC1(c2ccc(F)cc2)CC(=O)N(CCCCN2CCN(c3ncccn3)CC2)C1=O` (stereo not given), the 50% effective dose (ED50) in [1] turned out to be 56 mg/kg; in [2], 11 mg/kg. For the same compound, the MED entry in test [4] is “inactive”. The compound further registered a half-inhibitory concentration (IC50) in test [3] greater than 1000 nM.
On to `CC1(c2ccc(F)cc2)CC(=O)N(CCN2CCN(c3ncccn3)CC2)C1=O` (stereo not given), for which the ED50 in [1] is greater than 100 mg/kg; in test [2], greater than 20 mg/kg. The 50% inhibitory concentration (IC50) in test [3] is greater than 1000 nM.
For `O=C1CC(c2ccccc2)(c2ccccc2)C(=O)N1CCCCN1CCN(c2ncccn2)CC1`, the figures for the ED50 in test [1] and in test [2] were greater than 100 mg/kg and greater than 20 mg/kg, respectively. In addition, the minimal effective dose in test [5] turned out to be 10 mg/kg. Also, in test [3], the concentration for half-maximal inhibition (IC50) was greater than 1000 nM.
For the compound `O=C1c2cc(Cl)c(Cl)cc2C(=O)N1CCCCN1CCN(c2ncccn2)CC1`, the ED50 in test [1] was greater than 100 mg/kg. The IC50 in [3] is greater than 1000 nM.
Regarding `Cl.O=C1C2CC=CCC2C(=O)N1CCCCN1CCN(c2ncccn2)CC1` (stereo not given), the ED50 in [1] was greater than 100 mg/kg. Moreover, the IC50 in [3] is greater than 1000 nM.
On to `CC1(c2ccc(F)cc2)CC(=O)N(CCCCN2CCN(c3ncccc3C#N)CC2)C1=O` (stereo not given), for which the ED50 in test [1] was 100 mg/kg; in test [2], 20 mg/kg. The MED result in test [4] is “inactive”. The compound further registered an IC50 in [3] of 710 nM.
Regarding `Cl.N#Cc1cccnc1N1CCN(CCCCN2C(=O)CC3(CCCc4ccccc43)C2=O)CC1` (stereo not given), the ED50 in [1] is 100 mg/kg; in test [2] it was greater than 20 mg/kg. This compound also displayed an IC50 in test [3] of 310 nM.
In the case of `O=C1c2ccccc2C(=O)N1CCCCN1CCN(c2ncccn2)CC1`, the ED50 was found to be 65 mg/kg in test [1] and 20 mg/kg in test [2]. Besides, the MED entry in test [4] was “inactive”. In addition, the IC50 in [3] is greater than 1000 nM.
Regarding `Cl.N#Cc1cccnc1N1CCN(CCCCN2C(=O)c3ccc([N+](=O)[O-])cc3C2=O)CC1`, the ED50 is 78 mg/kg in test [1] and greater than 20 mg/kg in test [2]. This compound also registered an IC50 in test [3] greater than 1000 nM.
As for `Cl.O=C1CC2(CCCc3ccccc32)C(=O)N1CCCCN1CCN(c2ncccn2)CC1` (stereo not given), the ED50 is 50 mg/kg in test [1] and greater than 20 mg/kg in [2]. Also, in [4], the MED result was “inactive”. In test [3], this compound came in with an IC50 greater than 1000 nM.
Turning to `Cl.O=C1CC2(CCc3ccccc32)C(=O)N1CCCCN1CCN(c2ncccn2)CC1` (stereo not given), the ED50 in [1] was determined as 54 mg/kg; in test [2], 11.5 mg/kg. The MED result in test [4] is “inactive”. The IC50 in test [3] was 1300 nM.
On to `O=C1c2ccc([N+](=O)[O-])cc2C(=O)N1CCCCN1CCN(c2ncccn2)CC1`, for which the 50% effective dose (ED50) is 75 mg/kg in test [1] and greater than 20 mg/kg in test [2]. In test [3], the IC50 is greater than 1000 nM.
Regarding `Cl.O=C1CC2(CCc3ccccc3C2)C(=O)N1CCCCN1CCN(c2ncccn2)CC1` (stereo not given), the ED50 in test [1] worked out at 58 mg/kg; in [2], 13 mg/kg. In addition, in test [5], the minimal effective dose was determined as 5 mg/kg. For the same compound, the half-maximal inhibitory concentration (IC50) in test [3] is 540 nM.
As for `Cc1ccc(S(=O)(=O)O)cc1.O=C1CC2(CCCc3ccccc32)C(=O)N1CCCCN1CCN(c2nsc3ccccc23)CC1` (stereo not given), the figures for the ED50 in test [1] and in test [2] were greater than 100 mg/kg and greater than 20 mg/kg, respectively.
Consider `O=C1c2c(Cl)c(Cl)c(Cl)c(Cl)c2C(=O)N1CCCCN1CCN(c2ncccn2)CC1`, for which the ED50 was greater than 100 mg/kg in test [1] and greater than 20 mg/kg in test [2]. The compound further had an IC50 in [3] greater than 1000 nM.
In the case of `CC1(c2ccc(F)cc2)CC(=O)N(CCCN2CCN(c3ncccn3)CC2)C1=O` (stereo not given), the values for the ED50 in [1] and in [2] were greater than 100 mg/kg and greater than 20 mg/kg, respectively. The compound also came in with an IC50 in test [3] greater than 1000 nM.
As to `Cl.O=C1CC2(CCCC2)CC(=O)N1CCCCN1CCN(c2ncccn2)CC1` [BUSPIRONE HYDROCHLORIDE], the ED50 result in test [6] is “inactive”. Further, in test [5], the minimal effective dose is 1 mg/kg. For the same compound, the 50% effective dose (ED50) in [2] turned out to be 3.6 mg/kg; in [7] it was 0.01 mg/kg.
`N#Cc1cccnc1N1CCN(CCCCN2C(=O)CC(c3ccccc3)(c3ccccc3)C2=O)CC1`: the ED50 in [1] was greater than 100 mg/kg; in test [2] it was greater than 20 mg/kg. The IC50 in [3] is greater than 1000 nM.
With `CC1(c2ccccc2)CC(=O)N(CCCCN2CCN(c3ncccn3)CC2)C1=O.Cl` (stereo not given), it took a dose of 60 mg/kg to reach the 50% effect level in test [1] (ED50). In addition, the IC50 in [3] is greater than 1000 nM.
Turning to `O=C1CC(c2ccccc2)(c2ccccc2)C(=O)N1CCCCN1CCN(c2nsc3ccccc23)CC1`, the 50% effective dose (ED50) in test [1] was greater than 100 mg/kg; in test [2] it was greater than 20 mg/kg. In test [3], this compound displayed an IC50 of 230 nM.
In the case of `CC1(C)CC(=O)N(CCCCN2CCN(c3ncccn3)CC2)C(=O)C1.Cl` [GEPIRONE HYDROCHLORIDE], the ED50 in [1] is 53 mg/kg; in test [8], 17.1 mg/kg; in test [2], 6.5 mg/kg; in test [9] it was 0.025 mg/kg. Also, the minimal effective dose in test [5] is 1 mg/kg.
